# A selection: hits, their analogues and other compounds. The true share with any hit is near 2.3%.
# TRPC4 act: activators of mouse TRPC4 channel, primary screen, Fluo4 calcium, HEK293 TRPC4beta/mu-opioid cells | Fluo4 calcium fluorescence; hits give high values | B-score at 10 µM | 0.49% of 310,000 active;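 active means B-score above 5 SD of library B-scores, and initial fluorescence ratio not above library mean plus 5 SD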;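 further: positive B-score marks a calcium rise read as TRPC4 activation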
#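 Material: HEK293 stable line with TRPC4beta plus mu-opioid receptor; technique: Fluo4 calcium-sensitive dye fluorescence, kinetic, 1 Hz baseline; timing: Fluo4 dye loading 45 min at room temperature, 110 s recording; controls: assay buffer as low control, maximal DAMGO as high control; read-out: integrated baseline-normalised fluorescence ratio, converted to per-well B score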
# TRPC6 inh: mouse TRPC6 channel inhibitors, primary screen, cell-based, HEK293, membrane potential dye; ACh-evoked depolarization; hits give low values; 1.1% of 310,000 active; Short transient receptor potential channel 6 (Mus musculus), Q61143; B-score at 10 µM;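 active means B-score under library mean minus 3 SD, initial fluorescence not abnormally high, positive integrated signal ratio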;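 further: B-score derived from integrated fluorescence ratio over the kinetic read; more negative B-score means stronger inhibition of depolarization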
# TRPC6 activator: mouse TRPC6 channel activators, primary screen, cell-based, HEK293, membrane potential dye; HEK293-TRPC6 membrane potential dye fluorescence; hits give high values; B-score at 10 µM; 0.13% of 310,000 active; AID 2550, 2010;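 active means B-score of the integrated fluorescence ratio above library mean plus 3 SD, and starting fluorescence ratio within library mean plus 5 SD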;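 further: higher score means more depolarization so channel activation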
# TRPC4 block: inhibitors of mouse TRPC4 channel, primary screen, Fluo4 calcium, HEK293 TRPC4beta/mu-opioid cells; DAMGO-evoked Fluo4 calcium flux; hits give low values; B-score at 10 µM; 0.39% of 300,000 active; AID 2247, 2010;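 active means B-score over 3 SD under the library average, no early fluorescence shift, positive overall ratio signal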
#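 test system = HEK293 cells with stable TRPC4beta plus mu-opioid receptor expression | detection = Fluo4 Ca2+ flux fluorescence | read-out = integrated fluorescence ratio relative to baseline, converted to per-well B score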
# TRPC4 PAM: positive allosteric modulators of TRPC4, primary screen, cell-based, mouse TRPC4beta, HEK293 mu-opioid, Fluo-4 calcium | Short transient receptor potential channel 4 (Mus musculus), Q9QUQ5 | DAMGO EC20, Fluo-4 Ca2+ flux; hits give high values | B-score at 10 µM | 0.42% of 310,000 active | AID 2227, 2009;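 active means B-score of calcium response area above 5 SD of library B-scores, with initial fluorescence ratio within 5 SD of library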;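 further: B-score of integrated fluorescence ratio over time as area under calcium response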
# HEK293 TRPC6 ctr: parental HEK293 membrane potential modulation, confirmation, counter-screen for TRPC6 modulator project, cell-based; shares compounds with TRPC6 inh; membrane potential dye fluorescence; membrane potential signal change, % at 10 µM; 51% of 2,400 active; AID 488924, 2010;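 active means membrane potential signal moves up or down beyond 5 SD from buffer-only wells, on both duplicate plates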
# HEK293 MPD ctr 2: second counter-screen for TRPC6 modulators: effect in parental HEK293 cells; 14% of 2,400 active; inhibition, % at 10 µM; membrane potential dye fluorescence; after compound, maximal acetylcholine stimulation; AID 488926; shares compounds with TRPC6 inh;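 active means membrane potential signal drops by more than 5 SD from the mean control signal, in both duplicate plates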;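 further: plate controls were acetylcholine ECmax control wells for no effect and buffer only wells for full effect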
# TRPC4 ctr mod: TRPC4 modulation by TRPC6 hit compounds, confirmation, selectivity assay for TRPC6 modulator project, cell-based, HEK293 TRPC4/mu-opioid, membrane potential dye, mouse; shares compounds with TRPC6 inh; membrane potential fluorescence; percent change from control (negative = decrease, positive = increase), % at 10 µM; 69% of 2,400 active;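 active means membrane potential signal moved up or down beyond 5 SD of buffer control wells, in both duplicate plates, actives on both sides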;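 further: plate controls were assay buffer wells for no effect and DAMGO maximal-effect wells for full effect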
# TRPC4 ctr inh 2: second check of whether TRPC6 modulators also affect mouse TRPC4. AID 488928. 55% of 2,400 active. shares compounds with TRPC6 inh. inhibition, % at 10 µM. HEK293 TRPC4/mu-opioid, membrane potential dye fluorescence; stimulated with maximal-effect DAMGO;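 active means drop in membrane potential signal beyond 5 SD of the control wells in both duplicate plates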;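 further: TRPC4 counter screen for TRPC6 hits run under conditions tuned for TRPC6 not TRPC4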
# TRPC6 block conf: mouse TRPC6 channel inhibitors, confirmation, HEK293 cells, membrane potential dye, duplicate | shares compounds with TRPC6 inh | ACh-evoked depolarization | inhibition, % at 10 µM | 43% of 3,300 active | AID 488960, 2010;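 active means fluorescence ratio falls more than 5 SD below the full-stimulation control mean, in both duplicate runs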;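 further: integrated fluorescence ratio of peak minus minimum over baseline after agonist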
# TRPC6 act confirm: mouse TRPC6 channel activators, confirmation, HEK293 cells, membrane potential dye, duplicate. shares compounds with TRPC6 inh. HEK293-TRPC6 membrane potential dye fluorescence, FDSS. activation, % at 10 µM. AID 488961, 2010. 11% of 2,800 active;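 active means ratio signal rise beyond 5 SD above unstimulated control wells' mean, seen in both duplicate runs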;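 further: plate controls were buffer EC0 wells for no effect and acetylcholine ECmax response for full effect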
# * = called active by the depositor; i = inactive; . = not tested or not shown.
SMILES,TRPC4 act,TRPC6 inh,TRPC6 activator,TRPC4 block,TRPC4 PAM,HEK293 TRPC6 ctr,HEK293 MPD ctr 2,TRPC4 ctr mod,TRPC4 ctr inh 2,TRPC6 block conf,others
CCOc1ccc(C(=O)O/N=C(\N)c2ccccn2)cc1OCC,i,-5.86*,i,i,i,-94.0%*,i,-22.0%*,i,i,TRPC6 act confirm=i
COc1ccc(CCNC(=O)Cn2nnc(-c3cccs3)n2)cc1OC,i,-5.75*,i,i,i,i,i,i,i,i,TRPC6 act confirm=i
CCN1CCN(c2ccc([N+](=O)[O-])c(Sc3nc4ccccc4[nH]3)c2)CC1,i,-5.37*,i,i,i,i,i,-12.0%*,61.0%*,45.5%*,TRPC6 act confirm=i
CC(NCc1ccc(N(C)C)cc1)C1CC2CCC1C2 (stereo not given),i,-6.55*,i,i,i,231.0%*,70.0%*,51.0%*,60.5%*,77.0%*,
Cc1sc2nc(C(C)Sc3n[nH]c(N)n3)[nH]c(=O)c2c1C (stereo not given),i,i,i,i,i,.,.,.,.,.,
O=C(O)CC(CC(=O)O)(C(=O)O)c1ccccc1,i,i,i,i,i,.,.,.,.,.,
N#CC1=C(N)OC2=C(CC/C2=C\c2ccccc2)C1c1ccccc1 (stereo not given),i,i,27.2*,i,13*,576.0%*,i,21.0%*,i,i,TRPC6 act confirm=48.5%*
O=S(=O)(c1ccc(Cl)cc1)N1CCN(C2CCN(Cc3ccccc3)CC2)CC1,i,i,i,i,i,.,.,.,.,.,
Cc1cccc(/C(N)=N/OC(=O)COc2ccc(Cl)cc2)c1,i,i,i,i,i,.,.,.,.,.,
CCC(C)(C)NC(=O)C(c1cccn1C)N(C(=O)Cn1nnc2ccccc21)c1ccc(OC)cc1OC (stereo not given),i,-8.13*,11.8*,i,i,124.5%*,i,43.5%*,41.0%*,37.5%*,TRPC6 act confirm=68.5%*
COc1cccc(-c2nc(SCC(=O)Nc3nc(-c4ccccc4)c(C)s3)[nH]c(=O)c2C#N)c1,i,i,i,i,i,.,.,.,.,.,
C=CCn1c(SCCN2CCCC2)nc2c([nH]c3ccccc32)c1=O,i,-8.6*,i,i,17*,i,i,-17.5%*,65.5%*,53.0%*,TRPC6 act confirm=i
CCOc1cc(C(=O)NCCCNC(=O)c2cc(OCC)c(OCC)c(OCC)c2)cc(OCC)c1OCC,i,i,i,i,i,.,.,.,.,.,

# Screening data deposited in PubChem by Johns Hopkins Ion Channel Center.
